Source: ChEMBL document CHEMBL3745658, “An Orally Bioavailable, Indole-3-glyoxylamide Based Series of Tubulin Polymerization Inhibitors Showing Tumor Growth Inhibition in a Mouse Xenograft Model of Head and Neck Cancer” (J Med Chem, 2015)
≈ marks a conversion by molar mass, not a printed value. Calls of active or inactive are those of the source. No cut-off for these calls is given here.

Assays:
[1] = tested on: FaDu; assay: Cytotoxicity against human FADU multicellular tumor spheroid assessed as effect on normal spheroid growth at 1 uM incubated for 2 to 3 days by light microscop; format: cell-based
Summary of the method: (§1)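 FaDu monoculture spheroids were dosed once and imaged at 0, 2, 4 and 7 days after dosing. Fragmentation and growth were judged against untreated spheroids.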

[2] = tested on: FaDu; assay: Selectivity index, ratio of EC50 for cell cycle arrest in human FADU cells to LC50 for cytotoxicity against human FADU cells; format: functional
Summary of the method: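 G2/M arrest EC50 came from a 24 h dose–response of propidium iodide flow cytometry in FaDu cells. It was compared with the LC50 from a 72 h MTT assay in FaDu cells (triplicate wells, A570, viability relative to DMSO, nonlinear regression).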

[3] = molecular target: T1, Tubulin (Sus scrofa, UniProt P02554+P02550); assay: Inhibition of porcine brain tubulin polymerization assessed as reduction in GTP-induced microtubule assembly after 60 mins by OD340 method
[4] = Apparent permeability from apical to basolateral side in human Caco2 cells assessed as drug recovery at 10 uM at pH 7.4 after 60 mins by mass spectrometry; format: ADME, cell-based; conditions: Caco-2, pH 7.4, read-out: Drug recovery
[5] = Solubility in 2% DMSO containing 50 mM potassium phosphate buffer solution at pH 7.4 by dynamic light scattering method; conditions: 50 mM potassium phosphate buffer with 2% DMSO
[6] = tested on: SCC-4; assay: Cytotoxicity against human SCC4 cells assessed as reduction in cell viability after 72 hrs by MTT assay; format: functional, cell-based
Summary of the method: (§2)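 Cells plated at an appropriate density and left 24 h to attach, then dosed in triplicate with compound diluted from 10 mM DMSO stocks into full growth medium (added at 2× final concentration). After 72 h, cells PBS-washed and given MTT (0.5 mg/mL in PBS) for 45−60 min. Formazan dissolved in 0.1 M HCl/2-propanol, A570 read (650 nm reference). Viability normalised to DMSO control; LC50 by nonlinear regression.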

[7] = Apparent permeability from apical to basolateral side in human Caco2 cells at 10 uM at pH 7.4 after 60 mins by mass spectrometry; conditions: Caco-2, pH 7.4
[8] = tested on: MES-SA; assay: Cytotoxicity against human MES-SA cells assessed as reduction in cell viability after 72 hrs by MTT assay; format: functional, cell-based; summary of the method: as §2
[9] = tested on: FaDu; assay: Cytotoxicity against human FADU cells assessed as reduction in cell viability after 72 hrs by MTT assay; format: functional; conditions: read-out: LC50 (the source's name)
[10] = tested on: MES-SA/Dx5; assay: Cytotoxicity against multidrug resistant human MES-SA/Dx5 cells assessed as reduction in cell viability after 72 hrs by MTT assay; format: functional, cell-based; summary of the method: as §2
[11] = Metabolic stability in CD-1 mouse liver microsomes assessed as half life at 1 uM preincubated for 5 mins before addition of NADPH by LC-MS/MS method; format: ADME
[12] = tested on: FaDu; assay: Cytotoxicity against human FADU multicellular tumor spheroid assessed as dispersion of cells from the spheroid at 1 uM incubated for 2 to 7 days by light microscopy; format: functional, cell-based; summary of the method: as §1
[13] = tested on: FaDu; assay: Induction of microtubule disruption in human FADU cells assessed as multipolarization of spindle at 50 nM after 24 hrs by immunofluorescence staining method; format: functional, cell-based
[14] = molecular target: T2, Tubulin (Sus scrofa) (UniProt P02554+P02550); assay: Displacement of [3H]-vinblastine from biotinylated porcine tubulin after 15 mins by competitive binding assay; format: protein assay
Summary of the method: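 Biotinylated porcine tubulin, 0.2 μM [3H]-vinblastine, SPA beads and test compound combined together in G-PEM with 1 mM GTP, 3% DMSO, duplicate wells, 15 min at rt before counting. Nonspecific binding taken with 1000-fold unlabeled excess. IC50 from seven-point semilog curves, four-parameter fit.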

[15] = tested on: FaDu; assay: Cytotoxicity against human FADU multicellular tumor spheroid assessed as induction of spheroid disruption incubated for 7 days by light microscopy; format: functional, cell-based; conditions: for EC50: 168 h
Summary of the method: (§3)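 Monocultured FaDu spheroids dosed over a concentration range and imaged at 0, 2, 4 and 7 days post-dosing. Volume followed over time, fragmentation scored at the 7-day end point, and EC50 for disruption derived from 7-day dose–response plots. Two independent experiments, mean ± SEM.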

[16] = tested on: FaDu; assay: Cell cycle arrest in human FADU cells assessed as accumulation at G2/M phase after 24 hrs by propidium iodide staining-based flow cytometry; format: functional
Summary of the method: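 FaDu cells seeded at 10^5/well, attached overnight, then exposed to compound in full growth medium at 37 °C for 24 h. Cells were trypsinized, fixed in ice-cold 70% ethanol, treated with RNase A (100 μg/mL), stained overnight in the dark with propidium iodide (50 μg/mL), and analysed by flow cytometry with at least 10000 events per sample.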

[17] = tested on: SK-MEL-28; assay: Cytotoxicity against human SK-MEL-28 cells assessed as reduction in cell viability after 72 hrs by MTT assay; format: functional, cell-based; summary of the method: as §2
[18] = molecular target: T1, Tubulin; assay: (§4) Displacement of [3H]-colchicine from biotinylated porcine tubulin after 2 hrs by competitive binding assay; format: protein assay
Summary of the method: (§5)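 Biotinylated porcine tubulin (750 ng/well) with 0.1 μM [3H]-colchicine and test compound in G-PEM with 1 mM GTP, 3% DMSO, duplicate wells, 2 h at 37 °C. Streptavidin SPA beads then added for 45 min at 37 °C. Nonspecific binding taken with 1000-fold unlabeled excess. IC50 from seven-point semilog curves, four-parameter fit.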

[19] = Efflux ratio of apparent permeability from basolateral to apical side over apical to basolateral side in human Caco2 cells; conditions: Caco-2
[20] = tested on: FaDu; assay: Antitumor activity against human FADU cells xenografted in CD-1 mouse assessed as inhibition of tumor growth at 10 to 20 mg/kg, po qd for 10 days measured at 3 to 9 days; format: functional, organism-based
Summary of the method: (§6)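 FaDu xenografts established in mice, then test agent given by oral gavage once daily for 10 days; tumor volume followed against an untreated control group, with significance assessed at days 3, 6, 9, 13 and 15.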

[21] = Solubility in 2% DMSO containing 50 mM potassium phosphate buffer solution pH 7.4 at 10 uM by dynamic light scattering method; conditions: pH 7.4, 10 µM
[22] = tested on: FaDu; assay: Cytotoxicity against human FADU multicellular tumor spheroid assessed as reduction of spheroid volume by light microscopy; format: functional, cell-based; summary of the method: as §3
[23] = molecular target: T2, Tubulin (Sus scrofa); assay: Displacement of [3H]-paclitaxel from biotinylated porcine tubulin after 25 mins by competitive binding assay; format: protein assay
Summary of the method: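 Biotinylated porcine tubulin precoupled to SPA beads for 30 min at 4 °C, then 0.05 μM [3H]-paclitaxel and test compound added in G-PEM with 1 mM GTP, 3% DMSO, duplicate wells, 25 min at rt. Nonspecific binding taken with 1000-fold unlabeled excess. IC50 from seven-point semilog curves, four-parameter fit.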

[24] = tested on: FaDu; assay: Ratio of EC50 for human FADU multicellular tumor spheroid to LC50 for human FADU cells; format: functional
Summary of the method: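 FaDu spheroids were dosed over a range of concentrations, and spheroid volume was measured at the 7-day endpoint. EC50 for disruption came from dose–response plots, combining two independent experiments. This was compared with the 72 h monolayer MTT LC50 (triplicate wells, nonlinear regression, viability relative to DMSO).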

[25] = tested on: FaDu; assay: Antitumor activity against human FADU cells xenografted in CD-1 mouse assessed as tumor volume recovery at 10 mg/kg, po qd for 10 days measured between 6 and 9 days; format: functional, organism-based; summary of the method: as §6
[26] = tested on: FaDu; assay: Induction of microtubule disruption in human FADU cells at 250 nM after 24 hrs by immunofluorescence staining method; format: functional, cell-based
[27] = tested on: SH-SY5Y; assay: Cytotoxicity against human SH-SY5Y cells assessed as reduction in cell viability after 72 hrs by MTT assay; format: functional, cell-based; summary of the method: as §2
[28] = Aqueous solubility of the compound by UV-HPLC
[29] = tested on: FaDu; assay: Induction of mitotic spindle defects in human FADU cells at 15 nM after 24 hrs by immunofluorescence staining method; format: functional, cell-based
[30] = tested on: FaDu; assay: Cytotoxicity against human FADU multicellular tumor spheroid assessed as dispersion of cells from the spheroid at 0.25 uM incubated for 2 to 7 days by light microscopy; format: functional, cell-based; summary of the method: as §3
[31] = tested on: FaDu; assay: Cytotoxicity against human FADU multicellular tumor spheroid assessed as effect on normal spheroid growth at 0.25 uM incubated for 2 to 3 days by light microscopy; format: cell-based; summary of the method: as §3
[32] = tested on: FaDu; assay: Induction of microtubule disruption in human FADU cells at 50 nM after 24 hrs by immunofluorescence staining method; format: functional, cell-based
[33] = tested on: FaDu; assay: Antitumor activity against human FADU cells xenografted in CD-1 mouse assessed as inhibition of tumor growth at 10 mg/kg, po qd for 10 days measured at 13 and 15 days; format: functional, organism-based
Summary of the method: (§7)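 FaDu xenografts established in mice before dosing; compound given by oral gavage once daily for 10 days. Tumor volume was followed over time and compared with a vehicle control group, with significance assessed at days 3, 6, 9, 13 and 15. Body weight and survival were also recorded.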

[34] = tested on: FaDu; assay: Antitumor activity against human FADU cells xenografted in CD-1 mouse assessed as inhibition of tumor growth at 10 mg/kg, po qd for 10 days measured at 3 to 9 days; format: functional, organism-based; summary of the method: as §7
[35] = tested on: FaDu; assay: Induction of microtubule disruption in human FADU cells assessed as multipolarization of spindle at 30 nM after 24 hrs by immunofluorescence staining method; format: functional, cell-based
Summary of the method: (§8)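 FaDu cells grown on coverslips (15000/well) for 24 h, then exposed to compound for 24 h. Unassembled tubulin was extracted with PHEM/0.5% Triton X-100/10 μM paclitaxel for 3 min. Cells were fixed in PHEM with 8% paraformaldehyde and 0.3% glutaraldehyde on ice, blocked, then stained with FITC anti-α-tubulin (DM1A) and DAPI. Confocal z-stacks were taken at 100×.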

[36] = tested on: FaDu; assay: Induction of microtubule disruption in human FADU cells at 150 nM after 24 hrs by immunofluorescence staining method; format: functional, cell-based; summary of the method: as §8
[37] = Solubility in 2% DMSO containing 50 mM potassium phosphate buffer solution pH 7.4 at 1 uM by dynamic light scattering method; format: physicochemical; conditions: pH 7.4, 1 µM
[38] = molecular target: T2, Tubulin (Sus scrofa); assay: Potency index, ratio of vincristine IC50 to docetaxel IC50 for displacement of [3H]-paclitaxel from biotinylated porcine tubulin; format: protein assay
[39] = molecular target: T2, Tubulin (Sus scrofa); assay: as §4; format: protein assay; summary of the method: as §5

Row | SMILES | Activity [1] | Ratio [2] | IC50 [3] [nM] | solubility kinetic [5] [µM] | Activity [6] | Papp A→B at 1 h, 10 µM [7] [×10⁻⁶ cm/s] | Activity [8] | CC50 [9] [nM] | Activity [10] | half-life at 1 µM [11] [min] | Activity [12] | Activity [14] | EC50 [15] [nM] | Activity [17] | IC50 [18] [nM] | efflux ratio [19] | solubility [21] | Activity [23] | Activity [27] | solubility [28] [µM] | further results
1 | COCCn1cc(C(=O)C(=O)Nc2ccc(OC(C)C)nc2)c2ccccc21 | Non-toxic | 2 | 6600 | 10 (≈ 3.81 µg/mL) | Active | 15.2 | Active | 55 | Active | 99 | Active | Active | 113 | Active | 500 | 0.9 | soluble | inactive | Active | – | recovery at 1 h, 10 µM [4]: < 50%; Activity [13]: Active; Activity [15]: Dose-dependent effect; Activity [16]: Dose-dependent effect; EC50 [16]: 90 nM; TGI [20]: Active; Activity [22]: Dose-dependent effect; Ratio [24]: 2; TGI [25]: inactive; Activity [26]: Active
2 | COc1ccc(NC(=O)C(=O)c2cn(C(C)C)c3ccccc23)cn1 | – | – | 14900 | 20 (≈ 6.75 µg/mL) | – | 19.8 | – | 85 | – | 5 | – | Active | – | – | 1600 | 1.4 | soluble | inactive | – | 10 (≈ 3.37 µg/mL) | –
3 | COCC(C)n1cc(C(=O)C(=O)Nc2ccc(OC)nc2)c2ccccc21 (stereo not given) | – | – | 3900 | 40 (≈ 14.7 µg/mL) | Active | 33.6 | Active | 12 | Active | 16 | – | inactive | 39 | Active | 160 | 1.1 | soluble | inactive | Active | 10 (≈ 3.67 µg/mL) | Activity [29]: Active; Activity [30]: Active; Activity [31]: Non-toxic; Activity [32]: Active; Ratio [24]: 3
4 | COc1ccc(NC(=O)C(=O)c2cn(CC3CCCO3)c3ccccc23)cn1 (stereo not given) | Non-toxic | 5 | 8300 | 10 (≈ 3.79 µg/mL) | Active | 35 | Active | 31 | Active | 34 | Active | Active | 77 | Active | 420 | 0.7 | soluble | inactive | Active | – | Activity [33]: Active; TGI [34]: Active; Activity [16]: Dose-dependent effect; EC50 [16]: 160 nM; Activity [35]: Active; Activity [36]: Active
5 | O=C(Nc1ccncc1)C(=O)c1cn(Cc2ccc(Cl)cc2)c2ccccc12 [INDIBULIN] | – | – | – | – | Active | – | Active | 32 | Active | – | – | – | – | Active | – | – | Insoluble | – | Active | ≤ 1 | solubility [37]: Insoluble
6 | CC[C@]1(O)C[C@H]2CN(CCc3c([nH]c4ccccc34)[C@@](C(=O)OC)(c3cc4c(cc3OC)N(C=O)[C@H]3[C@@](O)(C(=O)OC)[C@H](OC(C)=O)[C@]5(CC)C=CCN6CC[C@]43[C@@H]65)C2)C1 | – | – | – | – | – | – | – | – | – | – | – | Active | – | – | – | – | – | Active | – | – | Ratio IC50 [38]: 2; Activity [39]: inactive
